Source: paper PMC6690926 (International Journal of Nanomedicine, 2019)
*1 amine or outer side, *2 acyl side, *3 side chain or, on linkers, in order; H or OH if unused. Where a SMILES comes first, the peptide text is derived from it. Bridges are numbered along the chain shown (N, C = ends). Roman numbers before positions name the chains, in order. [ ]: non-standard residue; d: D form. Actinocin(9to1) = Cc1c2oc3c(C)ccc(C(=O)[*:1])c3nc-2c(C(=O)[*:2])c(N)c1=O; NMeV = CN[C@H](C(=O)O)C(C)C; Sar = CNCC(=O)O

Assays:
[1] = In vitro cytotoxicity of Act D; assay type: cell-based; settings: human, Caco-2 cells
Method in brief: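 Caco-2 cells were seeded at 1×10^4 cells/well in DMEM with 10% FBS and cultured for 24 h. They were then exposed for 5 h to the test compound at 1, 2, 3.2 and 6 µM in HBSS. WST-8 was added for 1 h and absorbance read at 450 nm. Viability is expressed as a percentage of untreated cells; mean ± SD, n=6.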

[2] = In vivo pharmacokinetic study in rats; settings: Sprague-Dawley, rat, plasma, 25 mg/kg
Method in brief: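 Male Sprague-Dawley rats (6–7 weeks, 200–250 g) received the test formulation orally in water at 25 mg/kg drug equivalent. The IV reference was 5 mg/kg aqueous drug by tail vein. Retro-orbital blood was taken into heparin plus 3.8% sodium citrate, spun at 2,500×g for 15 min at 4 °C, and plasma stored at −70 °C. Plasma was assayed by LC/MS (C18, ESI positive, m/z 428; DAMPA internal standard). Non-compartmental analysis; n=4, mean ± SD.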

[3] = Parallel artificial membrane permeability assay; assay type: in vitro ADME; settings: PAMPA, pH 6.8
Method in brief: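 PAMPA: donor wells held test formulation diluted in PBS pH 6.8 to 200 µg/mL drug equivalent; receiver wells held PBS pH 6.8. Plates were incubated 5 h at room temperature. Donor and receiver concentrations were measured by HPLC at 254 nm (C18; water pH 3.5/acetonitrile 80:20, 1 mL/min). Effective permeability was calculated with filter area 0.288 cm2, donor volume 0.2 mL and receiver volume 0.3 mL, using equilibrium concentration.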

[4] = In vitro permeability across a Caco-2 cell monolayer; assay type: in vitro ADME; settings: human

bioavailability ([2]; oral)	AUC(0-inf) ([2]; po)	AUC(0-t) ([2]; po)	Cmax ([2]; po)	Tmax ([2]; po)	half-life ([2]; po)	Papp at 5 h, 200 µg/mL [3]	Papp at 5 h, 100 µg/mL [4]	Structure (SMILES)	viability at 5 h, 3.2 µM [1]
–	–	–	–	–	–	–	–	Cc1c2oc3c(C)ccc(C(=O)N[C@@H]4C(=O)N[C@H](C(C)C)C(=O)N5CCC[C@H]5C(=O)N(C)CC(=O)N(C)[C@@H](C(C)C)C(=O)O[C@@H]4C)c3nc-2c(C(=O)N[C@@H]2C(=O)N[C@H](C(C)C)C(=O)N3CCC[C@H]3C(=O)N(C)CC(=O)N(C)[C@@H](C(C)C)C(=O)O[C@@H]2C)c(N)c1=O [Act D, actinomycin D] (I: T[dV]P[Sar][NMeV] / II: T[dV]P[Sar][NMeV]; ester I:1-I:C, II:1-II:C; linker I:N-II:N via Actinocin(9to1))	105 ± 6.81%
5.02 ± 0.57%	2770 ± 210 ng·h/mL	2350 ± 270 ng·h/mL	1280 ± 170 ng/mL	0.63 ± 0.25 h	2.5 ± 0.45 h	0.29 ± 0.08 ×10⁻⁶ cm/s	1.78 ± 0.118 ×10⁻⁶ cm/s	Nc1nc2[nH]cc(CCc3ccc(C(=O)N[C@@H](CCC(=O)O)C(=O)O)cc3)c2c(=O)[nH]1 [PMX, N-[4-[2-(2-amino-3,4-dihydro-4-oxo-7H-pyrrolo[2,3-d]pyrimidin-5-yl)-ethyl]-benzoyl]-L-glutamic acid]	–
